A value given as a limit tells only on which side of the number the result lay.

Assay [1] relates to Human immunodeficiency virus 1. Nature of the assay: Inhibition of HIV-1 LA1 cytopathic effects on CEM-CL13 cells in vitro. Format: functional, organism-based. The following applies: Human immunodeficiency virus 1, CEM-CL13. The method in brief: (§1)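 CEM-c113 cells (1×10^4/well) preincubated 1 h with 10-fold compound dilutions, then infected with HIV-1 LAI; cultured 7 days at 37 °C, 5% CO2; cytopathic effect scored by MTT viability versus infected untreated cells; EC50 = 50% reduction of CPE; triplicate, mean of ≥2 experiments.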
(In general: Protection from cytopathic effect is a common read-out in antiviral testing.)

The subject of assay [2] is CEM-c113. Briefly: Concentration required to reduce by 50% the viability of noninfected treated CEM-CL13 cells. Format: functional. To be noted: Homo sapiens. The gist of the method: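 CEM-c113 cells, 1×10^4 per well, exposed to 10-fold dilutions of compound without virus; 7 days at 37 °C, 5% CO2; MTT viability read-out; CC50 = concentration reducing viability by 50% relative to uninfected untreated controls; triplicate wells, mean of at least two experiments.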

Assay [3] in a line: Ratio of CC50 in CEM-CL13 cells to EC50 in HIV-1 LA1 infected CEM-CL13 cells. The assay is classed as functional. The method in brief:
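Selectivity index computed as CC50 (MTT viability of uninfected treated CEM-c113 cells) divided by EC50 (MTT protection of HIV-1 LAI-infected CEM-c113 cells), both from 7-day cultures at 37 °C exposed to 10-fold compound dilutions.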

Assay [4] has as its system CEM-c113. Briefly: Concentration that reduces by 50% the HIV induced cytopathic effect on CEM-CL13 cells by MTT viability assay; NA = Not active. The assay is classed as functional, cell-based, Homo sapiens. The gist of the method:
as §1

One may read the EC50 as the concentration that produces a half-maximal response. One may read the CC50 as the concentration at which the toxic effect on the cells reaches its halfway point. In turn, `Cc1cn(C2CC(N=[N+]=[N-])C(CO)O2)c(=O)n(CCCCCCO)c1=O` (stereo not given) gave an EC50 in assay [1] of 0.082 µM. Also, it took 64 µM to reach half-maximal cytotoxicity in the assay on CEM-c113 [2] (CC50). For the same molecule, the Ratio in assay [3] turned out to be 780.

`COc1nc(=O)n(CCn2c(=O)c(C)cn(C3CC(N=[N+]=[N-])C(CO)O3)c2=O)cc1C` (stereo not given): the EC50 result in the assay with CEM-c113 [4] is listed as “Not Active”. In addition, in the assay with CEM-c113 [2], half-maximal cytotoxicity (CC50) was put at 29 µM.

Molecule `Cc1cn(C2CC(N=[N+]=[N-])C(CO)O2)c(=O)n(CCN2C(=O)c3ccccc3C2=O)c1=O` (stereo not given) displayed an EC50 in assay [1] of 110 µM. In addition, the CC50 in the assay on CEM-c113 [2] was 227 µM. Also, the Ratio in assay [3] is reported as 2.

`Cc1cn([C@H]2C[C@H](N=[N+]=[N-])[C@@H](CO)O2)c(=O)[nH]c1=O` [ZIDOVUDINE] returned an EC50 in assay [1] of 0.003 µM. The CC50 in the assay with CEM-c113 [2] is above 5 µM. Moreover, the Ratio in assay [3] worked out at 1667.

In assay [1], `Cc1cn(C2CC(N=[N+]=[N-])C(CO)O2)c(=O)n(CCCO)c1=O` (stereo not given) showed an EC50 of 0.15 µM. In addition, the CC50 in the assay on CEM-c113 [2] turned out to be 154 µM. In assay [3], the Ratio stood at 1027.

In the case of `Cc1cn(C2CC(N=[N+]=[N-])C(CO)O2)c(=O)n(Cc2ccoc2)c1=O` (stereo not given), in assay [1], a half-maximal effect (EC50) was put at 143 µM. The molecule further registered a CC50 with CEM-c113 [2] above 288 µM. Also, the Ratio in assay [3] turned out to be 2.

Take `Cc1cn(C2CC(N=[N+]=[N-])C(CO)O2)c(=O)n(N)c1=O` (stereo not given): the EC50 in assay [1] was determined as 0.045 µM. Also, the CC50 in the assay on CEM-c113 [2] amounted to 450 µM. Also, the Ratio in assay [3] is recorded as 10000.

For `Cc1cn(C2CC(N=[N+]=[N-])C(CO)O2)c(=O)n(Cc2ccccc2)c1=O` (stereo not given), the EC50 entry in the assay on CEM-c113 [4] was “Not Active”. The molecule also returned a CC50 with CEM-c113 [2] of 28 µM.

The molecule `Cc1cn(C2CC(N=[N+]=[N-])C(CO)O2)c(=O)n(CC2CO2)c1=O` (stereo not given) had an EC50 in assay [1] of 6.8 µM. Also, the CC50 with CEM-c113 [2] is above 62 µM. Also, the Ratio in assay [3] is on record as 9.

As to `CCOC(=O)Cn1c(=O)c(C)cn(C2CC(N=[N+]=[N-])C(CO)O2)c1=O` (stereo not given), the response in assay [1] was half-maximal at 1.47 µM (EC50). Besides, in the assay with CEM-c113 [2], the CC50 was 283 µM. For the same molecule, the Ratio in assay [3] was determined as 193.

Molecule `Cc1cn(C2CC(N=[N+]=[N-])C(CO)O2)c(=O)n(CC2COC(C)(C)O2)c1=O` (stereo not given) displayed an EC50 in assay [1] of 1.3 µM. Moreover, the CC50 in the assay on CEM-c113 [2] was above 131 µM. For the same molecule, the Ratio in assay [3] was 100.

Turning to `C=CCn1c(=O)c(C)cn(C2CC(N=[N+]=[N-])C(CO)O2)c1=O` (stereo not given), the EC50 in assay [1] was determined as 32 µM. The same molecule displayed a CC50 in the assay on CEM-c113 [2] of 350 µM. The Ratio in assay [3] is recorded as 11.

With `Cc1cn(C2CC(N=[N+]=[N-])C(CO)O2)c(=O)n(CCN=[N+]=[N-])c1=O` (stereo not given), in assay [1], the EC50 was 0.26 µM. This molecule had a 50% cytotoxic concentration (CC50) with CEM-c113 [2] of 60 µM. Further, in assay [3], the Ratio is reported as 230.

Molecule `Cc1cn(C2CC(N=[N+]=[N-])C(CO)O2)c(=O)n(CCBr)c1=O` (stereo not given) had an EC50 in assay [1] of 2.67 µM. Further, it took 53 µM to reach half-maximal cytotoxicity with CEM-c113 [2] (CC50). For the same molecule, the Ratio in assay [3] came to 20.

In assay [1], `Cc1cn(C2CC(N=[N+]=[N-])C(CO)O2)c(=O)n(C)c1=O` (stereo not given) displayed an EC50 of 0.94 µM. In the assay on CEM-c113 [2], half-maximal cytotoxicity (CC50) was put at 355 µM. Besides, the Ratio in assay [3] is 380.

As to `CCOP(=O)(Cn1c(=O)c(C)cn(C2CC(N=[N+]=[N-])C(CO)O2)c1=O)OCC` (stereo not given), the EC50 in assay [1] is 0.071 µM. Moreover, the CC50 with CEM-c113 [2] worked out at 240 µM. Moreover, the Ratio in assay [3] is given as 3380.

For `Cc1cn(C2CC(n3c(=O)c(C)cn(C4CC(N=[N+]=[N-])C(CO)O4)c3=O)C(CO)O2)c(=O)[nH]c1=O` (stereo not given), a half-maximal response in assay [1] (EC50) required 2.2 µM. In addition, in the assay with CEM-c113 [2], half-maximal cytotoxicity (CC50) was put at 66 µM. Also, in assay [3], the Ratio is listed as 30.

With `Cc1cn(C2CC(N=[N+]=[N-])C(CO)O2)c(=O)n(CC2CC(CO)=NO2)c1=O` (stereo not given), the EC50 in assay [1] was determined as 0.5 µM. This molecule registered a CC50 in the assay on CEM-c113 [2] of 26 µM. Besides, the Ratio in assay [3] is 52.

Regarding `Cc1cn(C2CC(N=[N+]=[N-])C(CO)O2)c(=O)n(CCn2c(=O)c(C)cn(C3CC(N=[N+]=[N-])C(CO)O3)c2=O)c1=O` (stereo not given), the EC50 in assay [1] came to 0.7 µM. In addition, half-maximal cytotoxicity in the assay on CEM-c113 [2] (CC50) was put at 36 µM. In addition, in assay [3], the Ratio is 51.

In assay [1], `CCOC(Cn1c(=O)c(C)cn(C2CC(N=[N+]=[N-])C(CO)O2)c1=O)OCC` (stereo not given) registered an EC50 of 5 µM. Besides, the midpoint of cytotoxicity with CEM-c113 [2], the CC50, lay at 130 µM. Also, the Ratio in assay [3] is listed as 26.

Regarding `Cc1cn(C2CC(N=[N+]=[N-])C(CO)O2)c(=O)n(CCO)c1=O` (stereo not given), the EC50 in assay [1] was found to be 0.3 µM. The molecule further returned a CC50 in the assay with CEM-c113 [2] of 161 µM. The Ratio in assay [3] amounted to 537.

As to `COCCOCn1c(=O)c(C)cn(C2CC(N=[N+]=[N-])C(CO)O2)c1=O` (stereo not given), in assay [1], the EC50 stood at 5.6 µM. In the assay on CEM-c113 [2], this molecule registered a CC50 of 281 µM. For the same molecule, the Ratio in assay [3] is 50.

Turning to `Cc1cn(CCn2c(=O)c(C)cn(C3CC(N=[N+]=[N-])C(CO)O3)c2=O)c(=O)[nH]c1=O` (stereo not given), in assay [1], the EC50 stood at 0.48 µM. The CC50 with CEM-c113 [2] was above 29 µM. The Ratio in assay [3] was determined as 60.

`CCCCCn1c(=O)c(C)cn(C2CC(N=[N+]=[N-])C(CO)O2)c1=O` (stereo not given): the EC50 in assay [1] was determined as 0.89 µM. The CC50 with CEM-c113 [2] was above 60 µM. The Ratio in assay [3] is reported as above 67.

These data come from ChEMBL document CHEMBL1130032, “Preparation and anti-HIV activity of N-3-substituted thymidine nucleoside analogs” (J Med Chem, 1997).
